Test results as given in ChEMBL document CHEMBL1156912, “Subtlety of the structure-affinity and structure-efficacy relationships around a nonpeptide oxytocin receptor agonist” (J Med Chem, 2010).
Active and inactive are the calls of the source. No cut-off for these calls is given here.

Legend:
Vasopressin V1a receptor [1] = target: T1, Vasopressin V1a receptor (Homo sapiens, UniProt P37288); test: Activity at human vasopressin V1a receptor expressed in CHO cells assessed as inositol phosphate accumulation at 1 uM; type: functional, cell-based
Procedure, shortened: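 Human V1a-expressing CHO cells, 80000 cells/well, exposed to ligand for 30 min at 37 °C. IP1 was measured by HTRF IP-One. EC50 (K_act) from the dose–response curve. Emax is relative to the 1 μM AVP maximum. Weak responses are reported as % of AVP maximum at 1 μM ligand.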
Target sequence in this assay (P37288 whole entry, looked up): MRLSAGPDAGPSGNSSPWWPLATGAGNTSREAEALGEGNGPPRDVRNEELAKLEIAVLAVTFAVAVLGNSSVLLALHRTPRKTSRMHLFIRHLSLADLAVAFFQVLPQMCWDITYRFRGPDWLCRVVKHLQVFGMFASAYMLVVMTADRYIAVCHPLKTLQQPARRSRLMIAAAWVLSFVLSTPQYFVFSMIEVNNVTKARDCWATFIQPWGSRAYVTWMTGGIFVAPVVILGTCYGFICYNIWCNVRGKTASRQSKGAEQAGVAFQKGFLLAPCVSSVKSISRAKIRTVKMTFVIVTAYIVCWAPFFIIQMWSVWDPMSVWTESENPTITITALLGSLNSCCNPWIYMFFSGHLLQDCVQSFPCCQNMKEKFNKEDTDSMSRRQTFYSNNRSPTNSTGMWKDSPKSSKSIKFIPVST

Oxytocin receptor [2] = target: T2, Oxytocin receptor (Homo sapiens, UniProt P30559); test: Displacement of [3H]AVP from human oxytocin receptor expressed in CHO cells; type: cell-based; conditions: read-out: Ki
T2 sequence (P30559 whole entry): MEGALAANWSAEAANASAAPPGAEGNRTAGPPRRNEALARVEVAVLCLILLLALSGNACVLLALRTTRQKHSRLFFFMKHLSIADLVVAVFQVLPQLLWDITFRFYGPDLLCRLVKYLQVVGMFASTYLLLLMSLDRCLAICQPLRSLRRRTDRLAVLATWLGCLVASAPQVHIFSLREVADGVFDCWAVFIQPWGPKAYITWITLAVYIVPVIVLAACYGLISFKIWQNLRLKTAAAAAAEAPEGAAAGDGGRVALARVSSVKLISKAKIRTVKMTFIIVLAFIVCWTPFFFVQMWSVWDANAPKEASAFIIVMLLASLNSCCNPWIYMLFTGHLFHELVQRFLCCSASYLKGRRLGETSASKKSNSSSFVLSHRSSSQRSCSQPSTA
Procedure, shortened: (§1)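 Membranes came from CHO cells stably expressing the human receptor; OT-R and V1a-R cells were treated overnight with 5 mM butyrate. Membrane protein was 10–15 μg (OT, V1a) or 5 μg (V2), incubated 30 min at 30 °C in 50 mM Tris-HCl, 5 mM MgCl2, 1 mg/mL BSA, pH 7.4, with 1–2 nM [3H]AVP and competitor 0.1 pM–100 μM. Nonspecific binding: 10 μM AVP. Filtration, then Ki via Cheng–Prusoff. Mean ± SEM of ≥3 experiments in triplicate.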

Vasopressin V2 receptor [3] = target: T3, Vasopressin V2 receptor (Homo sapiens, UniProt P30518); test: Displacement of [3H]AVP from human vasopressin V2 receptor expressed in CHO cells; type: cell-based; conditions: read-out: Ki; procedure, shortened: as §1
T3 sequence (P30518 whole entry): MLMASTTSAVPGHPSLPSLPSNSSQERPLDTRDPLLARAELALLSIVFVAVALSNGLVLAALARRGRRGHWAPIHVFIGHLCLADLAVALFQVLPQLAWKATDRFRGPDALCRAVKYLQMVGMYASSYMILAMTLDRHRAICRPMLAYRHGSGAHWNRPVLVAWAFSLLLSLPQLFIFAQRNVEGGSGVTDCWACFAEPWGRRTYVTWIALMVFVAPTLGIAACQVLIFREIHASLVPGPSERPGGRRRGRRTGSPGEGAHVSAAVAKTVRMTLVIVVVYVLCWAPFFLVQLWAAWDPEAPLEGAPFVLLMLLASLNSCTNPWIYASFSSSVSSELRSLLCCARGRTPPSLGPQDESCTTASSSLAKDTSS

Vasopressin V2 receptor [4] = target: T3, Vasopressin V2 receptor; test: Activity at human vasopressin V2 receptor expressed in CHO cells assessed as inhibition of agonist-induced cAMP accumulation at 10 uM; type: functional, cell-based
Vasopressin V1a receptor [5] = target: T1, Vasopressin V1a receptor; test: Activity at human vasopressin V1a receptor expressed in CHO cells assessed as inhibition of agonist-induced inositol phosphate accumulation; type: functional, cell-based
Procedure, shortened: (§2)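 Human V1a receptor in stably transfected CHO cells, seeded at 80000 cells/well overnight. Cells were preincubated 10 min at 37 °C with ligand (10 fM–100 μM, ≤1% final DMSO), then challenged with 2 nM AVP for 30 min. IP1 was read by IP-One HTRF. K_inact was derived by Cheng–Prusoff-type correction using AVP K_act 1.20 nM. Fixed-concentration lines are % inhibition, n = 2.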
Target sequence in this assay (P37288 whole entry, looked up): as the sequence (P37288 whole entry, looked up) above

Vasopressin V1a receptor [6] = target: T1, Vasopressin V1a receptor; test: Displacement of [3H]AVP from human vasopressin V1a receptor expressed in CHO cells; type: cell-based; conditions: read-out: Ki; procedure, shortened: as §1
Target sequence in this assay (P37288 whole entry): as the sequence (P37288 whole entry, looked up) above

[7] = target: T4, Oxytocin receptor (Homo sapiens) (UniProt P30559); test: Activity at human oxytocin receptor expressed in CHO cells assessed as inositol phosphate accumulation; type: functional, cell-based
T4 sequence (whole entry): T2 sequence (P30559 whole entry)
Procedure, shortened: (§3)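 Agonist mode on CHO cells stably expressing human OT receptor: 30 min at 37 °C with ligand, 10 fM–100 μM, ≤1% final DMSO. IP1 accumulation was read by IP-One HTRF, ΔF from the 665/620 ratio. K_act is the EC50 from the sigmoidal fit. Emax is % of the 1 μM OT maximal response. Single-concentration lines are % of OT maximum, n = 2. Mean of ≥3 experiments in triplicate.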

[8] = target: T4, Oxytocin receptor (Homo sapiens); test: Activity at human oxytocin receptor expressed in CHO cells assessed as inhibition of agonist-induced inositol phosphate accumulation at 10 uM; type: functional, cell-based; set-up: scale not given: the % may be the effect or the level left
Vasopressin V2 receptor [9] = target: T3, Vasopressin V2 receptor; test: Activity at human vasopressin V2 receptor expressed in CHO cells assessed as cAMP accumulation at 1 uM; type: functional, cell-based
Procedure, shortened: (§4)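 V2-R agonism in CHO cells at 1000 cells/well, stimulated 30 min at 37 °C in D-MEM containing 0.1 mM Ro-20-1724 and 1 mg/mL BSA. cAMP was read by cAMP dynamic 2 HTRF. K_act from the sigmoidal fit. Emax is % of the 0.1 μM AVP response. Single-concentration values are % of AVP maximum.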

[10] = target: T4, Oxytocin receptor (Homo sapiens); test: Activity at human oxytocin receptor expressed in CHO cells assessed as inositol phosphate accumulation up to 100 uM; type: functional, cell-based; procedure, shortened: as §3
[11] = target: T4, Oxytocin receptor (Homo sapiens); test: Activity at human oxytocin receptor expressed in CHO cells assessed as inositol phosphate accumulation at 1 uM; type: functional, cell-based; procedure, shortened: as §3
[12] = target: T4, Oxytocin receptor (Homo sapiens); test: Activity at human oxytocin receptor expressed in CHO cells assessed as inositol phosphate accumulation up to 10 uM; type: functional, cell-based
Procedure, shortened: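 CHO cells stably expressing human OT receptor, seeded 80000 cells/well overnight at 37 °C. Ligands 10 fM to 100 μM (≤1% DMSO) in IP-One stimulation buffer, 30 min at 37 °C with 5% CO₂. IP₁ read by HTRF at 665/620 nm. EC50 (K_act) from sigmoidal curves; Emax as % of 1 μM OT maximum. Triplicate wells, ≥3 experiments.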

[13] = target: T4, Oxytocin receptor (Homo sapiens); test: Activity at human oxytocin receptor expressed in CHO cells assessed as inhibition of agonist-induced inositol phosphate accumulation; type: functional, cell-based
Vasopressin V2 receptor [14] = target: T3, Vasopressin V2 receptor; test: Activity at human vasopressin V2 receptor expressed in CHO cells assessed as inhibition of agonist-induced cAMP accumulation; type: functional, cell-based
Vasopressin V2 receptor [15] = target: T3, Vasopressin V2 receptor; test: Activity at human vasopressin V2 receptor expressed in CHO cells by cAMP dynamic 2 assay
Oxytocin receptor [16] = target: T2, Oxytocin receptor; test: Activity at human oxytocin receptor expressed in CHO cells by NFAT-luciferase gene reporter assay; type: cell-based
Vasopressin V1a receptor [17] = target: T1, Vasopressin V1a receptor; test: Activity at human vasopressin V1a receptor expressed in CHO cells assessed as inhibition of agonist-induced inositol phosphate accumulation at 1 uM; type: functional, cell-based; set-up: scale not given: the % may be the effect or the level left; procedure, shortened: as §2
Target sequence in this assay (P37288 whole entry, looked up): as above

Vasopressin V1a receptor [18] = target: T1, Vasopressin V1a receptor; test: Activity at human vasopressin V1a receptor expressed in CHO cells by NFAT-luciferase gene reporter assay; type: cell-based
Target sequence in this assay (P37288 whole entry): as the sequence (P37288 whole entry, looked up) above

Vasopressin V2 receptor [19] = target: T3, Vasopressin V2 receptor; test: Activity at human vasopressin V2 receptor expressed in CHO cells assessed as cAMP accumulation; type: functional, cell-based; procedure, shortened: as §4
Vasopressin V2 receptor [20] = target: T3, Vasopressin V2 receptor; test: Activity at human vasopressin V2 receptor expressed in CHO cells assessed as inhibition of agonist-induced cAMP accumulation at 1 uM; type: functional, cell-based

Cc1cc(C(=O)N2Cc3cccn3Cc3ccccc32)ccc1CNC(=O)N1CCC[C@H]1C(=S)N1CCCN(C)CC1
Activity (Vasopressin V1a receptor [1]): inactive | Ki (Oxytocin receptor [2]): 2500 nM | Ki (Vasopressin V2 receptor [3]): 3400 nM | Inhibition (Vasopressin V2 receptor [4]): 43% | Kinact (Vasopressin V1a receptor [5]): 754 nM | Ki (Vasopressin V1a receptor [6]): > 1000 nM | Kact [7]: 110 µM | Activity [8]: 11% | Emax (Vasopressin V2 receptor [9]): 9% | Activity [10]: inactive | Emax [11]: 50.6%

Cc1cc(C(=O)N2Cc3cnn(C)c3Nc3ccccc32)ccc1NC(=O)c1ccccc1-c1ccccc1
Activity [12]: inactive | Activity (Vasopressin V1a receptor [1]): inactive | Kinact [13]: 557 nM | Ki (Oxytocin receptor [2]): 111 nM | Ki (Vasopressin V2 receptor [3]): 6.4 nM | Kinact (Vasopressin V2 receptor [14]): 1.1 nM | Kinact (Vasopressin V1a receptor [5]): 412 nM | Ki (Vasopressin V1a receptor [6]): 37 nM | Activity (Vasopressin V2 receptor [9]): inactive

Cc1ccn(-c2ccc(C(=O)N3Cc4cccn4Cc4ccccc43)c(Cl)c2)n1
Activity (Vasopressin V1a receptor [1]): inactive | Kinact [13]: 488 nM | EC50 (Vasopressin V2 receptor [15]): 39.9 nM | Ki (Oxytocin receptor [2]): 199 nM | Ki (Vasopressin V2 receptor [3]): 50 nM | EC50 (Oxytocin receptor [16]): 125 nM | Activity (Vasopressin V1a receptor [17]): 33% | Ki (Vasopressin V1a receptor [6]): 344 nM | EC50 (Vasopressin V1a receptor [18]): 465 nM | Kact (Vasopressin V2 receptor [19]): 9.5 nM | Activity (Vasopressin V2 receptor [20]): inactive | Emax (Vasopressin V2 receptor [9]): 75% | Activity [11]: inactive

Cc1cc(C(=O)N2CCC(N3C(=O)OCc4ccccc43)CC2)ccc1CNC(=O)N1CCC[C@H]1C(=S)N1CCCN(C)CC1
Activity [12]: inactive | Activity (Vasopressin V1a receptor [1]): inactive | Kinact [13]: 383 nM | Ki (Oxytocin receptor [2]): 245 nM | Activity (Vasopressin V1a receptor [17]): inactive | Ki (Vasopressin V1a receptor [6]): > 5000 nM | Activity (Vasopressin V2 receptor [20]): inactive | Activity (Vasopressin V2 receptor [9]): inactive

Cc1ccn(-c2ccc(C(=O)N3Cc4cnn(C)c4Nc4ccccc43)cc2C)n1
Activity (Vasopressin V1a receptor [1]): inactive | Kinact [13]: 14.8 nM | Ki (Oxytocin receptor [2]): 27.8 nM | Ki (Vasopressin V2 receptor [3]): 913 nM | Kinact (Vasopressin V2 receptor [14]): 253 nM | Kinact (Vasopressin V1a receptor [5]): 32.5 nM | Ki (Vasopressin V1a receptor [6]): 18 nM | Activity (Vasopressin V2 receptor [9]): inactive

O=C(Nc1ccc(C(=O)N2CCCCc3ccccc32)cc1)c1ccccc1-c1ccccc1
Activity (Vasopressin V1a receptor [1]): inactive | Kinact [13]: 171 nM | EC50 (Vasopressin V2 receptor [15]): 7.6 nM | Ki (Oxytocin receptor [2]): 109 nM | Ki (Vasopressin V2 receptor [3]): 0.57 nM | Kinact (Vasopressin V2 receptor [14]): 0.096 nM | Kinact (Vasopressin V1a receptor [5]): 63 nM | EC50 (Oxytocin receptor [16]): 63 nM | Ki (Vasopressin V1a receptor [6]): 2.74 nM | EC50 (Vasopressin V1a receptor [18]): 14 nM | Activity (Vasopressin V2 receptor [9]): inactive | Activity [11]: inactive
